Data published in ChEMBL document CHEMBL3286332, “Synthesis and radical scavenging activity of phenol-imidazole conjugates” (Bioorg Med Chem Lett, 2014).

Columns and labels:
Assay type in all cases: functional
[1] = tested on: Radical scavenging activity; assay: Antioxidant activity assessed as DPPH free radical scavenging activity after 60 mins by spectrophotometric analysis
How it was run: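 Compound in ethanol, 1 to 100 μM, combined 1:9 with 0.002% (w/v) ethanolic DPPH; absorbance read at 517 nm after 60 min against an ethanol-only control. Triplicate measurements. Inhibition of discoloration expressed as percent of control; IC50 (concentration scavenging 50% of DPPH) obtained from the inhibition curve.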

[2] = Antioxidant activity assessed as hydroxyl radical scavenging activity at 5 uM after 1 hr by 2-Deoxy-D-ribose degradation assay in presence of FeCl3 and EDTA
How it was run: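 The 1 mL mixture held 10 mM KH2PO4-KOH pH 7.4, 2-deoxy-D-ribose, FeCl3 made up in 2 mM Na2EDTA, H2O2, ascorbic acid and 5 μM compound added from DMSO. It was incubated 1 h at 37 °C, then thiobarbituric acid in NaOH and trichloroacetic acid were added and it was heated 15 min at 100 °C. Absorbance was read at 535 nm. Controls: no compound (100% MDA) and no deoxyribose (blank). Triplicate.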

[3] = Antioxidant activity assessed as hydroxyl radical scavenging activity at 5 uM after 1 hr by 2-Deoxy-D-ribose degradation assay in presence of FeCl3
How it was run: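 Hydroxyl radical attack on 2-deoxy-D-ribose in 10 mM KH2PO4-KOH pH 7.4 with FeCl3 made up in buffer (no EDTA), H2O2, ascorbic acid and 5 μM compound from DMSO. Incubated 1 h at 37 °C. TBA/TCA was added, the mixture heated at 100 °C for 15 min, and MDA read at 535 nm. Result is percent protection against the compound-free control. Triplicate.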

[4] = tested on: Radical scavenging activity; assay: Antioxidant activity assessed as DPPH free radical scavenging activity measured as remaining DPPH at 100 uM after 60 mins by spectrophotometric analysis relative to control
How it was run: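 100 μM compound in ethanol mixed 1:9 with 0.002% (w/v) ethanolic DPPH. Absorbance at 517 nm after 60 min, compared with an ethanol control. Value is percent of DPPH remaining, run in triplicate.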

[5] = tested on: Radical scavenging activity; assay: Antioxidant activity assessed as DPPH free radical scavenging activity measured as remaining DPPH at 100 uM after 5 mins by spectrophotometric analysis relative to control
[6] = tested on: Radical scavenging activity; assay: Antioxidant activity assessed as DPPH free radical scavenging activity measured as remaining DPPH at 10 uM after 5 mins by spectrophotometric analysis relative to control
[7] = tested on: Radical scavenging activity; assay: Antioxidant activity assessed as DPPH free radical scavenging activity measured as remaining DPPH at 10 uM after 2 mins by spectrophotometric analysis relative to control

Row | SMILES | IC50 [1] [µM] | Activity [2] [%] | Activity [3] [%] | DPPH remaining [4] [%] | Activity [5] [%] | Activity [6] [%] | Activity [7] [%]
1 | N#Cc1ncn(-c2ccc(F)cc2)c1N |  | 50 | 19 | 94.1 |  |  | 
2 | N#Cc1ncn(-c2ccc(O)cc2)c1/N=C/c1c(O)cc(O)cc1O |  | 55 | 17 | 45.9 | < 50 |  | 
3 | N#Cc1ncn(-c2ccc(O)cc2)c1N |  | 47 | 57 | 94.8 |  |  | 
4 | COc1cc(C=O)ccc1O |  | 37 | 30 | 97.6 |  |  | 
5 | COc1ccc(-n2cnc(C#N)c2/N=C/c2ccc(O)c(OC)c2)cc1 |  | 47 | 12 | 88.6 |  |  | 
6 | O=Cc1ccc(O)c(O)c1 [PROTOCATECHUALDEHYDE] | 5.4 | 51 | 35 |  |  |  | 
7 | COc1ccc(-n2cnc(C#N)c2N)cc1 |  | 46 | 29 | 94.2 |  |  | 
8 | O=Cc1c(O)cc(O)cc1O |  | 42 | 36 | 91.2 |  |  | 
9 | Cn1cnc(C#N)c1/N=C/c1c(O)cc(O)cc1O |  | 54 | 18 | 49.9 |  |  | 
10 | N#Cc1ncn(-c2ccc(F)cc2)c1/N=C/c1ccc(O)c(O)c1 | 4.4 | 58 | 11 |  |  |  | 
11 | COc1ccc(-n2cnc(C#N)c2/N=C/c2c(O)cc(O)cc2O)cc1 |  | 62 | 16 | 48.3 |  |  | 
12 | Cn1cnc(C#N)c1N |  | 54 | 23 | 94.2 |  |  | 

Continued, in another order:

Row | IC50 [1] [µM] | SMILES | Activity [2] [%] | Activity [3] [%] | DPPH remaining [4] [%] | Activity [5] [%] | Activity [6] [%] | Activity [7] [%]
13 | 4 | COc1ccc(-n2cnc(C#N)c2/N=C/c2cc(O)c(O)c(O)c2)cc1 | 51 | 42 |  |  |  | 
14 | 7.3 | COc1ccc(-n2cnc(C#N)c2/N=C/c2ccc(O)c(O)c2O)cc1 | 57 | 25 |  |  |  | 
15 | 11.6 | O=Cc1ccc(O)c(O)c1O | 46 | 34 |  |  |  | 
16 | 3.2 | N#Cc1ncn(-c2ccc(O)cc2)c1/N=C/c1ccc(O)c(O)c1 | 60 | 38 |  |  | < 50 | < 50
17 | 9.5 | Cc1c(C)c2c(c(C)c1O)CCC(C)(C(=O)O)O2 (centres undefined) [TROLOX] | 53 | 31 |  |  |  | 
18 | 4.8 | N#Cc1ncn(-c2ccc(O)cc2)c1/N=C/c1cc(O)c(O)c(O)c1 | 49 | 51 |  |  | < 50 | < 50
19 | 4.7 | Cn1cnc(C#N)c1/N=C/c1cc(O)c(O)c(O)c1 | 54 | 44 |  |  |  | 
20 | 8.4 | N#Cc1ncn(-c2ccc(F)cc2)c1/N=C/c1ccc(O)c(O)c1O | 53 | 34 |  |  |  | 
21 | 5.8 | N#Cc1ncn(-c2ccc(F)cc2)c1/N=C/c1cc(O)c(O)c(O)c1 | 54 | 30 |  |  |  | 
22 | 7 | Cn1cnc(C#N)c1/N=C/c1ccc(O)c(O)c1O | 54 | 37 |  |  |  | 
23 | 4.1 | COc1ccc(-n2cnc(C#N)c2/N=C/c2ccc(O)c(O)c2)cc1 | 61 | 17 |  |  |  | 
24 | 3.8 | Cn1cnc(C#N)c1/N=C/c1ccc(O)c(O)c1 | 52 | 27 |  |  |  | 
25 | 6 | O=Cc1cc(O)c(O)c(O)c1 | 50 | 38 |  |  |  | 
26 | 7.2 | N#Cc1ncn(-c2ccc(O)cc2)c1/N=C/c1ccc(O)c(O)c1O | 38 | 28 |  |  | < 50 | 
